Reference: article PMC10336577 (Saudi Pharmaceutical Journal : SPJ, 2023)
Converted amounts (≈) assume the structure as drawn. “And” between values parts separate entries of the source, which are not always exact repeats. Equal entries are not always repeated. Where two headings read alike, the source gives them in different places.

Experiments:
[1] = system: HT-1080 fibrosarcoma cell line; conditions: ref Rajendra et al., 2011, cited from earlier work
[2] = system: A375-S2 human malignant melanoma; conditions: ref Sun et al. 2006; cited from earlier work
[3] = system: Bel-7402 human hepatocellular carcinoma; conditions: ref Sun et al. 2006; cited from earlier work
MCF-7 cell line [4] = test: Annexin V-FITC/PI flow cytometry, MCF-7; type: cell-based; conditions: 48 h
[5] = system: MCF-10A non-tumorigenic breast epithelial cell line; test: MTT cytotoxicity assay, MCF-10A; type: cell-based; conditions: 24 h; for IC50: Homo sapiens, MCF-10A, read-out: IC50, MCF-10A
Summary of the method: (§1)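 Human lines were obtained from ATCC. MCF-7 and MDA-MB-231 were grown in DMEM with 10% FBS, and MCF-10A in DMEM-F12 with 10% FBS, all at 37 °C, 5% CO2. Cells were seeded at 1×10^4 per well, given varying concentrations of extract or test compound, and PBS-washed after 24 h. MTT was applied for 4 h at 37 °C and formazan dissolved in DMSO, with absorbance read at 570 nm. Hydrogen peroxide was the positive control. Runs were done in triplicate, with % viability and IC50 calculated.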

MDA-MB-231 cell line [6] = test: Annexin V-FITC/PI flow cytometry, MDA-MB-231; type: cell-based; conditions: 48 h; for viable cells, MDA-MB-231: quadrant LL, highest doses of compounds; for early apoptotic cells, MDA-MB-231: quadrant LR; for necrotic cells, MDA-MB-231: quadrant UL; for late apoptotic cells, MDA-MB-231: quadrant UR
MCF-7 cell line [7] = test: MTT cytotoxicity assay, MCF-7; type: cell-based; conditions: for IC50: Homo sapiens, MCF7, 24 h, read-out: IC50, MCF-7
Summary of the method: as §1

MDA-MB-231 cell line [8] = test: MTT cytotoxicity assay, MDA-MB-231; type: cell-based; conditions: for IC50: Homo sapiens, MDA-MB-231, 24 h, read-out: IC50, MDA-MB-231
Summary of the method: as §1

[9] = system: HeLa human uterine carcinoma; conditions: ref Sun et al. 2006; cited from earlier work
[10] = system: SGC-7901 human gastric cancer cell line; conditions: ref Sun et al. 2006; cited from earlier work
[11] = system: IGROV-1 human ovary cell line; conditions: ref Znati et al., 2014; cited from earlier work
[12] = system: HCT-116 human colon cancer cell line; conditions: ref Znati et al., 2014; cited from earlier work
[13] = system: OVCAR-3 human ovary cell line; conditions: ref Znati et al., 2014; cited from earlier work
[14] = system: HEP-G2 hepatocellular carcinoma cells; conditions: 25–400 μg/mL, 72 h, MTT assay; ref Gevrenova et al., 2016; cited from earlier work
[15] = system: DMS-114 human lung cancer cell line; conditions: ref Manthey and Guthrie, 2002; cited from earlier work
cells = test: Cell death type; type: cell-based
Summary of the method: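 MCF-7, MDA-MB-231 and MCF-10A cells were seeded at 3×10^5 cells per well in six-well plates and held 24 h at 37 °C, 5% CO2. They were exposed 48 h to the highest test-compound doses, trypsinised, PBS-washed and pelleted at 1500 rpm for 5 min. Cells were stained with Annexin V-FITC/PI in 1X binding buffer for 15 min at 37 °C in the dark, then run by flow cytometry. Viable, early/late apoptotic and necrotic cells are given as % of total, in triplicate.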

[16] = system: DU-145 prostate cancer cell line; conditions: ref Manthey and Guthrie, 2002; cited from earlier work
[17] = system: DU145 prostate cancer cell; conditions: ref Lewinska et al., 2015, cited from earlier work
A431 cells = conditions: MTT assay; ref Buddhan and Manoharan, 2017; cited from earlier work
[18] = system: SK-MEL5 melanoma cancer cell line; conditions: ref Manthey and Guthrie, 2002; cited from earlier work
[19] = system: HT-29 colon cancer cell line; conditions: ref Manthey and Guthrie, 2002; cited from earlier work
[20] = system: MIA PaCa-2 pancreatic cancer cell line; conditions: read-out: IC50, MIA PaCa-2; ref Boukes and Venter, 2016; cited from earlier work
[21] = system: breast cancer cell lines (MCF-7 and MDA-MB-231); test: MTT cytotoxicity on the breast cancer cell lines; type: cell-based; conditions: MCF-7 and MDA-MB-231, MTT
[22] = system: INS-1 pancreatic cancer cell line; conditions: read-out: IC50, INS-1; ref Boukes and Venter, 2016; cited from earlier work
[23] = system: A549 human non-small cell lung cancer cell line; conditions: ref Yang et al., 2017, cited from earlier work
[24] = system: HepG2 hepatocellular carcinoma cell line; conditions: 100 µM; ref Refolo et al., 2018; cited from earlier work
[25] = system: PLC/PRF/5 hepatocellular carcinoma cell line; conditions: 100 µM; ref Refolo et al., 2018; cited from earlier work
[26] = system: BT-20 human breast cancer cell line; conditions: read-out: IC50, BT-20; ref Bender and Atalay, 2018; cited from earlier work
[27] = system: MDA-MB-468 human breast cancer cell line; conditions: read-out: IC50, MDA-MB-468; ref Bender and Atalay, 2018; cited from earlier work
[28] = system: SK-BR-3 human breast cancer cell line; conditions: read-out: IC50, SK-BR-3; ref Bender and Atalay, 2018; cited from earlier work
[29] = MTT assay, 24 h, ± standard deviation

## O=C(O)/C=C/c1ccc(O)c(O)c1 [Compound 4, Caffeic acid]
[1]; 50 µg/mL
  cell viability, HT-1080: 15%
[1]; 30, 40, and 50 μg/mL
  inhibition of HT-1080 cell line: notably inhibited
[2]
  concentration up to which no cytotoxic activity was shown, A375-S2: > 100 µg/mL
[3]
  concentration up to which no cytotoxic activity was shown, Bel-7402: > 100 µg/mL
MCF-7 cell line [4]; quadrant LR, doses as b44
  early apoptotic cells, MCF-7: 52%
MCF-7 cell line [4]; quadrant UL, doses as b44
  necrotic cells, MCF-7: 3%
MCF-7 cell line [4]; quadrant UR, doses as b44
  late apoptotic cells, MCF-7: 13%
[5]
  IC50: 149 ± 14.1 µg/mL (≈ 825 µM)
MDA-MB-231 cell line [6]
  viable cells, MDA-MB-231: 30%
  early apoptotic cells, MDA-MB-231: 52%
  necrotic cells, MDA-MB-231: 3%
  late apoptotic cells, MDA-MB-231: 13%
MCF-7 cell line [7]
  IC50: 40.3 ± 2.84 µg/mL (≈ 224 µM)
MDA-MB-231 cell line [8]
  IC50: 64 ± 4.11 µg/mL (≈ 355 µM)
[9]
  concentration up to which no cytotoxic activity was shown, HeLa: > 100 µg/mL
[10]
  concentration up to which no cytotoxic activity was shown, SGC-7901: > 100 µg/mL

## COc1cc(-c2oc3cc(O)cc(O)c3c(=O)c2O[C@@H]2O[C@H](CO[C@@H]3O[C@@H](C)[C@H](O)[C@@H](O)[C@H]3O)[C@@H](O)[C@H](O)[C@H]2O)ccc1O [Compound 2, Isorhamnetin-3-O-rutinoside]
[11]
  concentration up to which no cytotoxic activity was shown, IGROV-1: > 100 µM
[12]
  concentration up to which no cytotoxic activity was shown, HCT-116: > 100 µM
[5]
  IC50: 133 ± 23.5 µg/mL (≈ 214 µM)
MDA-MB-231 cell line [6]
  viable cells, MDA-MB-231: 63%
MCF-7 cell line [7]
  IC50: 137 ± 8.62 µg/mL (≈ 220 µM)
MDA-MB-231 cell line [8]
  IC50: 77.8 ± 39.9 µg/mL (≈ 125 µM)
[13]
  concentration up to which no cytotoxic activity was shown, OVCAR-3: > 100 µM
[14]
  hepatoprotective activity, HEP-G2: no significant hepatoprotective activity

## OO [Compound H2O2, hydrogen peroxide, reference compound]
MCF-7 cell line [4]; doses as b44
  percentage of cell death, MCF-7: 70%
MCF-7 cell line [4]; quadrant LL, H2O2 17, Compound 1 24, 2 156, 3 372, 4 30, 5 710, 6 60 µg/mL
  viable cells, MCF-7: 30%
[5]; MTT assay, ± standard deviation
  IC50, MCF-10A: 10.32 ± 3.60 µg/mL and 11.40 ± 3.60 µg/mL and 9.77 ± 8.56 µg/mL and 12.58 ± 9.77 µg/mL
MDA-MB-231 cell line [6]
  percentage of cell death, MDA-MB-231: 79%
  viable cells, MDA-MB-231: 21%
MCF-7 cell line [7]; [29]
  IC50, MCF-7: 7.45 ± 12.77 µg/mL and 10.11 ± 0.90 µg/mL and 11.97 ± 6.72 µg/mL and 9.91 ± 0.31 µg/mL
MDA-MB-231 cell line [8]; [29]
  IC50, MDA-MB-231: 8.48 ± 3.53 µg/mL and 11.86 ± 2.43 µg/mL and 11.45 ± 1.52 µg/mL

## COc1ccc(-c2cc(=O)c3c(O)cc(O[C@@H]4O[C@H](CO[C@@H]5O[C@@H](C)[C@H](O)[C@@H](O)[C@H]5O)[C@@H](O)[C@H](O)[C@H]4O)cc3o2)cc1O [Compound 1, Diosmetin-7-O-rutinoside]
[15]
  concentration up to which no cytotoxic activity was shown, DMS-114: > 200 µM
cells
  type of cell death causing the cytotoxic effect: necrosis
[16]
  concentration up to which no cytotoxic activity was shown, DU-145: > 200 µM
[17]; 50 µM
  DU145 cell viability: 70%
[17]; 250 µM
  DU145 cell viability: 40%
[5]
  IC50: 8.66 ± 20.5 µg/mL (≈ 14.2 µM)
MDA-MB-231 cell line [6]
  viable cells, MDA-MB-231: 56%
MCF-7 cell line [7]
  IC50: 13.7 ± 11 µg/mL (≈ 22.4 µM)
A431 cells
  IC50, A431: 45 µg/mL (≈ 73.9 µM)
MDA-MB-231 cell line [8]
  IC50: 12.9 ± 12.2 µg/mL (≈ 21.2 µM)
[18]
  concentration up to which no cytotoxic activity was shown, SK-MEL5: > 200 µM
[19]
  concentration up to which no cytotoxic activity was shown, HT-29: > 200 µM

## O=c1c(O[C@@H]2O[C@H](CO)[C@H](O)[C@H](O)[C@H]2O)c(-c2ccc(O)c(O)c2)oc2cc(O)cc(O)c12 [Compound 3, Quercetin-3-O-galactoside]
[20]
  IC50: 50 µM
[21]
  concentration up to which no cytotoxic activity was shown: > 100 µg/mL
[22]
  IC50: 50 µM
[5]
  IC50: 127 ± 12.5 µg/mL (≈ 273 µM)
MDA-MB-231 cell line [6]
  viable cells, MDA-MB-231: 46%
  early apoptotic cells, MDA-MB-231: 22%
  necrotic cells, MDA-MB-231: 6%
  late apoptotic cells, MDA-MB-231: 26%
[23]; 10–100 µM, time- and dose-dependent
  cell viability of A549: inhibited cell viability
[23]; 24 h, dose-dependent
  percentage of apoptotic cells, A549: significant increase
MCF-7 cell line [7]
  IC50: 147 ± 7.32 µg/mL (≈ 317 µM)
MDA-MB-231 cell line [8]
  IC50: 141 ± 14 µg/mL (≈ 304 µM)

## O=C(/C=C/c1ccc(O)c(O)c1)O[C@@H]1C[C@](O)(C(=O)O)C[C@@H](O)[C@H]1O [Compound 5, Chlorogenic acid]
[24]
  effect on Regorafenib-mediated cell growth inhibition, HepG2: enhanced
[25]
  effect on Regorafenib-mediated cell growth inhibition, PLC/PRF/5: enhanced
[21]
  concentration up to which no cytotoxic activity was shown: > 360 µg/mL
[26]
  IC50: 1100 µM
[5]
  IC50: 356 ± 19.1 µg/mL (≈ 1010 µM)
MDA-MB-231 cell line [6]
  viable cells, MDA-MB-231: 51%
MCF-7 cell line [7]
  IC50: 371 ± 9.49 µg/mL (≈ 1050 µM)
MDA-MB-231 cell line [8]
  IC50: 361 ± 4.83 µg/mL (≈ 1020 µM)
[27]
  IC50: 940 µM
[28]
  IC50: 882 µM
